In ChEMBL document CHEMBL5712900, “JQ1 affects BRD2-dependent and independent transcription regulation without disrupting H4-hyperacetylated chromatin states” (2018):
The source made the active and inactive calls. The rule behind the calls is not given here.

Tests used:
NCI-H23 [1] = experiment: Effect in H3K27ac global level in human NCI-H23 cells at 500 nM incubated for 24 hrs by Chip-seq assay; type: functional, cell-based
NCI-H23 [2] = experiment: Induction of apoptosis in human NCI-H23 cells at 5 to 5000 nM incubated for 24 hsr by Green Apoptosis assay; type: functional, cell-based; settings: dose 5-5000 nM, time 24.0 hrs
How it was run: (§1)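 RFP-labelled H23 cells were seeded at 8,000 cells/well one day ahead and given JQ1 at 5, 50, 500, 1,000 or 5,000 nM. For apoptosis, Caspase-3/7 Green reagent (DEVD–NucView488) was added with the drug. Plates were imaged hourly for 24 h. Red (proliferating) or green (apoptotic) objects were counted per image and expressed as fold change versus 0 h.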

NCI-H23 [3] = experiment: Antiproliferation activity against human NCI-H23 cells assessed as decrease in cell proliferation at 5 to 5000 nM incubated for 24 hrs by Green Apoptosis Assay; type: functional, cell-based; settings: dose 5-5000 nM; how it was run: as §1
NCI-H23 [4] = experiment: Down regulation of FOSL1 protein expression in human NCI-H23 cells at 500 nM measured after 3 to 24 hrs by […]; type: functional, cell-based; settings: time 3-24 hrs
NCI-H23 [5] = experiment: Down regulation of FOSL1 gene expression in human NCI-H23 cells at 500 nM measured after 3 to 24 hrs by qPCR analysis; type: functional, cell-based; settings: time 3-24 hrs
How it was run: (§2)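 H23 cells were grown in RPMI-1640 with 10% FBS and plated 48 h before treatment at 170,000 cells/ml. Medium was replaced with fresh medium containing 500 nM JQ1 or matched DMSO, and cells were harvested at 3, 6, 12 and 24 h. Total RNA was extracted with TRIzol and assayed by SYBR qPCR (40 cycles). Expression was normalized to GAPDH and compared with DMSO. There were three biological replicates, each run in duplicate twice.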

NCI-H23 [6] = experiment: Effect in H4K5acK8ac global level Promoter region in human NCI-H23 cells at 500 nM incubated for 24 hrs by Chip-seq assay; type: functional, cell-based
How it was run: (§3)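 H23 cells received 500 nM JQ1 or DMSO for 24 h and then underwent formaldehyde crosslinking. For spike-in ChIP-seq, H23 chromatin was mixed with Drosophila chromatin at 400:1 for H4K5acK8ac or 600:1 for BRD2, adding anti-H2Av antibody. Reads were normalized to Drosophila counts, with two biological replicates. Signals were averaged over peaks from untreated cells, and differential H4K5acK8ac peaks were called at FDR <0.05.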

NCI-H23 [7] = experiment: Effect in H4K5acK8ac global level enhancer region in human NCI-H23 cells at 500 nM incubated for 24 hrs by Chip-seq assay; type: functional, cell-based; how it was run: as §3
NCI-H23 [8] = experiment: Effect in H4K5acK8ac global level super enhancer region in human NCI-H23 cells at 500 nM incubated for 24 hrs by Chip-seq assay; type: functional, cell-based; how it was run: as §3
NCI-H23 [9] = experiment: Effect in H4K5acK8ac subpopulation level in human NCI-H23 cells at 500 nM incubated for 24 hrs by Chip-seq assay; type: functional; how it was run: as §3
NCI-H23 [10] = experiment: Effect in H3K27ac subpopulation level in human NCI-H23 cells at 500 nM incubated for 24 hrs by Chip-seq assay; type: functional, cell-based
NCI-H23 [11] = experiment: Down regulation of BRD2 gene expression in human NCI-H23 cells at 500 nM measured after 3 to 24 hrs by qPCR analysis; type: functional, cell-based; settings: time 3-24 hrs; how it was run: as §2
NCI-H23 [12] = experiment: Down regulation of BRD4 gene expression in human NCI-H23 cells at 500 nM measured after 3 to 24 hrs by qPCR analysis; type: functional, cell-based; settings: time 3-24 hrs; how it was run: as §2
NCI-H23 [13] = experiment: Down regulation of CFLAIR gene expression in human NCI-H23 cells at 500 nM measured after 3 to 24 hrs by qPCR analysis; type: functional, cell-based; settings: time 3-24 hrs; how it was run: as §2
NCI-H23 [14] = experiment: Down regulation of BCL2 gene expression in human NCI-H23 cells at 500 nM measured after 3 to 24 hrs by qPCR analysis; type: functional, cell-based; settings: time 3-24 hrs; how it was run: as §2
NCI-H23 [15] = experiment: Down regulation of WNT2 gene expression in human NCI-H23 cells at 500 nM measured after 3 to 24 hrs by qPCR analysis; type: functional, cell-based; settings: time 3-24 hrs; how it was run: as §2
NCI-H23 [16] = experiment: Down regulation of WNT5A-2 gene expression in human NCI-H23 cells at 500 nM measured after 3 to 24 hrs by qPCR analysis; type: functional, cell-based; settings: time 3-24 hrs; how it was run: as §2
NCI-H23 [17] = experiment: Effect on CTNNB1 gene expression in human NCI-H23 cells at 500 nM measured after 3 to 24 hrs by qPCR analysis; type: functional, cell-based; settings: time 3-24 hrs; how it was run: as §2
NCI-H23 [18] = experiment: Upregulation of MYC gene expression in human NCI-H23 cells at 500 nM measured after 3 to 24 hrs by qPCR analysis; type: functional, cell-based; settings: time 3-24 hrs; how it was run: as §2
[19] = molecular target: Bromodomain-containing protein 2 (Homo sapiens) (UniProt P25440); settings: NCI-H23, dose 500.0 nM, time 24.0 hrs
Bromodomain-containing protein 2 (Homo sapiens), sequence (P25440 whole entry, looked up): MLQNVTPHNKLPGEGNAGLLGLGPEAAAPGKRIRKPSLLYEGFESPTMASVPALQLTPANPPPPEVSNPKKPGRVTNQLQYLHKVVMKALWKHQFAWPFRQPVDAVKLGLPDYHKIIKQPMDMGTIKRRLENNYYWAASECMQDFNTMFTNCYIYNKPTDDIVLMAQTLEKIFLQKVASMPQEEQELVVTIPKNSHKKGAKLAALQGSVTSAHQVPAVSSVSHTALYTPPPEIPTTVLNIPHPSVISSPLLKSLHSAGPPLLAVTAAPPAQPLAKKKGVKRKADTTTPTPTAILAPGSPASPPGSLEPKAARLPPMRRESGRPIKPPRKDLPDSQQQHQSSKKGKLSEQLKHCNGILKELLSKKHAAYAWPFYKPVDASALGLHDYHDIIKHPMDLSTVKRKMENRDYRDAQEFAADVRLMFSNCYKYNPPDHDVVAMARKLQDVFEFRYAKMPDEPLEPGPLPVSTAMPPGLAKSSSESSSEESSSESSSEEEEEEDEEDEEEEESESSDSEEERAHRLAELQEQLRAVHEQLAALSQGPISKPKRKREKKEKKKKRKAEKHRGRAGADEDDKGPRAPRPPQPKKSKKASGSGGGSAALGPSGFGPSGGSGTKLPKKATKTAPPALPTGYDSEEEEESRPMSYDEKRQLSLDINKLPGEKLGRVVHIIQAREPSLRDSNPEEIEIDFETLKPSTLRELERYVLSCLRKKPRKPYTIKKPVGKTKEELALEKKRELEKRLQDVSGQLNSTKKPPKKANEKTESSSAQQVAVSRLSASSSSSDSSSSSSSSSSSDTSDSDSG

Cc1sc2c(c1C)C(c1ccc(Cl)cc1)=N[C@@H](CC(=O)OC(C)(C)C)c1nnc(C)n1-2
Activity (NCI-H23 [1]): inactive
Activity (NCI-H23 [2]): Active
Activity (NCI-H23 [3]): Active
Activity (NCI-H23 [4]): Active
Activity (NCI-H23 [5]): Active
Activity (NCI-H23 [6]): inactive
Activity (NCI-H23 [7]): inactive
Activity (NCI-H23 [8]): inactive
fold change (FC) (NCI-H23 [9]): 2
Activity (NCI-H23 [10]): Active
Activity (NCI-H23 [11]): inactive
Activity (NCI-H23 [12]): inactive
Activity (NCI-H23 [13]): Active
Activity (NCI-H23 [14]): Active
Activity (NCI-H23 [15]): Active
Activity (NCI-H23 [16]): Active
Activity (NCI-H23 [17]): Active
Activity (NCI-H23 [18]): Active
inhibition [19]: 100%
